Bioassay records (PubChem)
CSN inh – CSN deneddylation inhibition | Q92905 | Purified CSN, SCF-Nedd8-OG deneddylation, fluorescence polarization | inhibition, % at 12.5 µM | 360,000 tested, 0.38% active;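 active = pattern-corrected inhibition above about 35%, with an unprinted fluorescence ratio check between 0.5 and 1.5, limit read from the data, passing the limit was not always enough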;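 also: 0% = enzyme with substrate and 100% = substrate without enzyme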
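Assay system: HEK293T-derived human Csn5 enzyme; quantity: 0.24 nM enzyme; medium: Tris/NaCl/DTT buffer, pH 7.5; also added: substrate SCFSkp2-Nedd8OG, 10 nM; doses: 12.5 µM compound; schedule: 90 min reaction at room temperature; signal: FP; read-out: % inhibition of substrate cleavage by Csn5; benchmarks: substrate-only high control, full reaction low control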
HNF4A DNA FP – change in binding of human HNF4 alpha to DNA. P41235. HNF4a-FITC DNA binding, fluorescence polarization, 1 h. activity change, % at 10 µM. 360,000 tested, 0.3% active; in the data active = activity change above about 30%, passing the limit was not always enough
TPT1 inh – C. albicans TPT1 enzyme inhibition | recombinant caTPT1, FP RNA substrate dephosphorylation | inhibition, % at 5 µM | 300,000 tested, 0.81% active;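 active = inhibition above the mean of all tested compounds plus 3 SD, set per screening campaign, cut at about 24% in these data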;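 also: plate controls were DMSO alone for no effect and ferristatin control at 100 nM for full effect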
Rtt109 HAT inh – inhibitors of Candida albicans Rtt109/Vps75 histone acetyltransferase. Q5AAJ8. purified Rtt109/Vps75, ThioGlo CoA-SH fluorescence, 4 h. inhibition, % at 34.9 µM. 330,000 tested, 0.16% active;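 active = inhibition of at least 50% in every replicate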
Target sequence (Q5AAJ8 whole entry, looked up): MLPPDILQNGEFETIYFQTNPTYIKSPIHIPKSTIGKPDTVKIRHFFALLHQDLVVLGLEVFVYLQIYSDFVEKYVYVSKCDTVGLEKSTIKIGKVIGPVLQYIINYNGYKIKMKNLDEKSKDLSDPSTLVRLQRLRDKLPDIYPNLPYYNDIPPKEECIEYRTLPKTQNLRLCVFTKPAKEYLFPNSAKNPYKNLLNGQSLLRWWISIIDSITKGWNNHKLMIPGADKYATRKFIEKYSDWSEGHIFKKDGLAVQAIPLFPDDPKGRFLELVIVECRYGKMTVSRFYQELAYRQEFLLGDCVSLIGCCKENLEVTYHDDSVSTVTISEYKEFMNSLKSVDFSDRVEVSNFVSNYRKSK
caTPT1 confirm – confirmation of Candida albicans TPT1 inhibitors | AID 2149 | inhibition, % at 5 µM | 2,400 tested, 74% active | shares compounds with TPT1 inh | recombinant caTPT1, fluorescence polarization, RNase T1 coupled;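 active = inhibition above the primary screen limit, the mean inhibition of all tested compounds plus 3 SD, cut at about 25% in these data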
RNase T1 inh – RNase T1 inhibition in TPT1 counter-screen. inhibition, % at 5 µM. AID 2153. shares compounds with TPT1 inh. 2,400 tested, 83% active. RNase T1 cleavage, fluorescence polarization, 1536-well;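 active = inhibition above the solvent-only control well mean plus 3 SD, limit set per screening run, cut at about 23% in these data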;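 also: plate controls were DMSO wells with enzyme for no effect and wells without RNase T1 for full effect; inhibitors block cleavage so intact labeled substrate keeps polarization high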
Target sequence (P00651 whole entry, looked up): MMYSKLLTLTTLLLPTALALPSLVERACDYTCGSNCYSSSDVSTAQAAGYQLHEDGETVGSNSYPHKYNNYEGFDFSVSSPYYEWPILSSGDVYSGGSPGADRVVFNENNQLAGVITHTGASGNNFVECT
Active calls of the source: *; i = inactive; / = no result given; ! = not confirmed by another sample. An excerpt weighted towards active compounds, which were near 1.2% of everything screened.

SMILES	CSN inh	HNF4A DNA FP	TPT1 inh	Rtt109 HAT inh	caTPT1 confirm	RNase T1 inh
CCCCCC[n+]1ccccc1/C=C/c1ccc(N(C)C)cc1	100	121*	/	/	/	/
Cc1cc(O)c(C(C)C)cc1N=Nc1ccccc1C(=O)O	7	19	26*	10	31*	48*
Cc1nc(C(F)(F)F)ccc1C(=O)N1CCC1(C)C(=O)Nc1ccc2c(c1)OCO2 (centres undefined)	-1	4	/	/	/	/
Cc1nc([N+](=O)[O-])cn1CC(=O)c1ccc(F)cc1	-6	77*	-4	13	/	/
O=C(c1c(F)cccc1F)N1CCCc2ccccc21	1	-2	-1	-9	/	/
Cc1oc(-c2ccccc2Cl)nc1CN1CCCC1c1ccc(F)cc1 (centres undefined)	3	7	3	/	/	/
CS(=O)(=O)Nc1ccc(-c2ccc(/C=C3\SC(N)=NC3=O)o2)cc1	10	42*	44*	0	54*	68*
CN(C)C(=O)OCC1COc2ccccc2O1 (centres undefined)	4	2	-5	4	/	/
O=C(N/N=C/c1sc(N2CCOCC2)nc1-c1ccccc1)c1cccc(S(=O)(=O)N2CCCC2)c1	25	43*	35*	-1	34*	43*
CN(C(=O)c1cccc(NC(=O)Cc2ccc(NC(=O)C3CCCN(S(=O)(=O)c4cccc([N+](=O)[O-])c4)C3)cc2)c1)C1CCC1 (centres undefined)	-4	2	/	-10	/	/
CCCCNC(=O)c1nc(C2CCN(S(=O)(=O)c3ccc(F)c(F)c3)CC2)oc1-c1ccccc1	4	-1	/	/	/	/
COc1ccc(OCC(=O)NC(=O)c2ccccc2OC)c([N+](=O)[O-])c1	-2	3	1	2	/	/
O=S(=O)(N/N=C/c1ccc(N2CCOCC2)cc1)c1ccc(Br)cc1	-1	3	0	12	/	/
CC[n+]1ccc(/C=C/c2c[nH]c3ccccc23)cc1	66	83	64*	-1	60*	67*
CCOc1ccc(N2CC(C(=O)Nc3ccc(S(=O)(=O)Nc4nccs4)cc3)CC2=O)cc1 (centres undefined)	6	0	0	13	/	/
O=c1c2ccccc2c(/C=N/NS(=O)(=O)c2ccccc2)c(O)n1-c1ccccn1	80*	120	106*	-3	62*	78*
CCN(CC)c1ccc2cc(C(=O)NNC(=O)c3ccc(S(=O)(=O)N4CCCCC4)cc3)c(=O)oc2c1	17	14	49*	12	77*	86*
Cc1ccc2c(CC(=O)Nc3ccc(F)c(S(=O)(=O)N4CCOCC4)c3)coc2c1	2	-3	/	-7	/	/
c1ccc2c(c1)ncc1cccn12	2	-6	1	/	/	/
CN1CCc2c(sc3c2C(=O)NC(c2ccccc2)N3)C1 (centres undefined)	6	-1	27*	-25	31*	45*
CCOC(=O)c1sc2nc(C)nc(SCC(=O)NC(C)CCc3ccccc3)c2c1C (centres undefined)	7	17	25*	16	41*	51*
Cc1ccc(NC(=O)CN2C(=O)N/C(=C/c3ccc(C)o3)C2=O)cc1	1	6	4	0	/	/
CC1=NOC(=O)/C1=C/c1ccc(O)c(Cl)c1	1	3	3	1	/	/
O=Nc1c(O)ccc2cc(S(=O)(=O)O)ccc12	5	-10	/	7	/	/
Cc1cc(C)n(Cc2ccc(C(=O)N/N=C/c3ccc(-c4ccc([N+](=O)[O-])cc4)o3)o2)n1	105	49	76*	6	65*	25*
SMILES	CSN inh	HNF4A DNA FP	TPT1 inh	Rtt109 HAT inh	caTPT1 confirm	RNase T1 inh
CC(=Nc1ccccc1O)c1sc2ccccc2c1O	8	38*	104*	8	125*	126*
S=c1[nH]nc(-c2cc(-c3ccccc3)n[nH]2)n1/N=C/C=C/c1ccco1	31	-4	0	/	/	/
COc1ccc(N2C(=O)CSC2c2ccc3c(c2)OCO3)c(OC)c1 (centres undefined)	4	-3	40*	-2	5	8
CCOC1=C/C(=C/c2c(N)n3nc(S(=O)(=O)CC)sc3nc2=O)C=CC1=O	33	22	28*	5	56*	59*
CCOc1cccc(/C=N/NS(=O)(=O)c2ccc(C)c([N+](=O)[O-])c2)c1O	0	-7	94*	-5	1	6
COc1ccc(C(=O)CSc2nnc(CNC(=O)c3ccco3)n2C)cc1	-5	-3	3	-1	/	/
COc1cccc(NC(=O)c2ccnc(N3CCC(C(=O)NCc4ccccc4OC)CC3)c2)c1	2	0	-2	-18	/	/
Cc1cc(C2C(C#N)=C(N)SC(N)=C2C#N)c(C)s1	106	85	101*	11	46*	59*
COc1ccc(CCNC(=O)C(=O)c2cn(CC(=O)N3CCCC3)c3ccccc23)cc1	-4	0	/	/	/	/
CN1CCN(CCCNc2nc3ccccc3c3nc(-c4ccccc4)nn23)CC1	-5	0	/	3	/	/
N#Cc1cccc(NC(=O)CSc2ccc3c4c(cccc24)C(=O)c2ccccc2-3)c1	-1	-15	-73	-6	/	/
CCOC(=O)c1c(N)sc2c1CCN(CCc1ccccc1)C2	20	23	28*	-1	16	24*
O=C1CC(NC(=O)c2ccc(Cl)cc2)C(=O)N1 (centres undefined)	-1	-2	133*	/	11	21
CC(=O)Nc1ccc(C(=O)OCC(=O)NCc2ccccc2)cc1	-6	-2	0	8	/	/
COc1ccc(C(C(=O)NCC2CCCO2)N(C(=O)c2snc(C(N)=O)c2N)c2ccc(C)cc2)cc1OC (centres undefined)	6	2	/	-4	/	/
CCN1C/C(=C/c2ccc(N3CCOCC3)cc2)C(=O)/C(=C/c2ccc(N3CCOCC3)cc2)C1	33	1	99*	-1	97*	93*
CCN1/C(=C\C=C(C(C)=O)C(C)=O)Sc2ccccc21	130	192	196*	-6	167*	157*
CC(C)N1CCc2c(sc(NC(=O)c3cc(-c4cccs4)nc4ccccc34)c2C(N)=O)C1	107*	12	44*	10	14	22*
CCCCN1C(=O)C(CC(=O)NC2CC2)CC(C(=O)N(CC)CC)=C1C (centres undefined)	2	-1	/	/	/	/
CC(C)(C)OC(=O)C[C@@H]1C/C=C\C[C@@H](CC(=O)N(CCO)Cc2ccccc2)C(=O)N[C@@H](c2ccccc2)COC1=O	-4	0	/	21	/	/
COC1Cc2ccccc2N(C(N)=O)c2ccccc21 (centres undefined)	1	-5	-2	10	/	/
Cc1ccc2oc(=O)n(CC(=O)OCCC(C)C)c2c1	1	4	-4	-4	/	/
